Active and inactive are the calls of the source. No cut-off for these calls is given here.
Columns and labels:
[1] = Cytotoxicity against rat RBL2H3 cells after 12 hrs by MTT assay; format: cell-based; settings: RBL-2H3, 12 h
Summary of the method: (§1)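 MTT viability assay in RBL-2H3 cells grown to 70-80% confluence and then exposed to compound; untreated and ≤0.5% DMSO cultures served as controls. MTT stock 5 mg/mL was diluted 1:10 into medium 3 h before the end of exposure, then incubated 2 h at 37 °C. Formazan was dissolved in DMSO and read at 600 nm. Viability is given as % of control OD, ≥3 repeats, and IC50 was derived from this.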

[2] = Cytotoxicity against rat RBL2H3 cells at 200 uM after 12 hrs by MTT assay; format: cell-based; settings: rbl-2h3, 12 h; summary of the method: as §1
[3] = system: RBL-2H3; experiment: Antiallergic activity in mIgE-DNP and DNP-BSA-stimulated rat RBL2H3 cells assessed as inhibition of beta-hexosaminidase release at 200 uM pretreated before mIgE-DNP challenge; format: functional, cell-based; settings: TDE = time-dependent effect
Summary of the method: (§2)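 RBL-2H3 cells (DMEM, 10% FBS) seeded at 1 × 10^5/well and left 4-6 h at 37 °C to adhere. Compound was added at final concentrations for various pretreatment times, then mIgE-DNP was added for 16 h. Cells were washed in Tyrode's buffer (pH 7.4, 1 mg/mL BSA) and challenged with DNP-BSA 1 µg/mL for 1 h at 37 °C. Supernatant was incubated with p-NAG in citrate pH 4.5 for 1 h at 37 °C and read at A405. Inhibition was calculated against Triton X-100 total-release and spontaneous-release controls.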

[4] = system: RBL-2H3; experiment: Antiallergic activity in mIgE-DNP and DNP-BSA-stimulated rat RBL2H3 cells assessed as inhibition of beta-hexosaminidase release pretreated before mIgE-DNP challenge measured after 12 to 48 hrs; format: functional, cell-based; summary of the method: as §2
[5] = Cytotoxicity against rat RBL2H3 cells at 120 uM after 12 hrs by MTT assay; format: cell-based; settings: rbl-2h3, 12 h; summary of the method: as §1
[6] = system: RBL-2H3; experiment: Antiallergic activity in mIgE-DNP and DNP-BSA-stimulated rat RBL2H3 cells assessed as inhibition of beta-hexosaminidase release at 1 uM pretreated before mIgE-DNP challenge measured after 12 hrs relative to control; format: functional; summary of the method: as §2
[7] = system: RBL-2H3; experiment: Antiallergic activity in mIgE-DNP and DNP-BSA-stimulated rat RBL2H3 cells assessed as inhibition of beta-hexosaminidase release at 100 uM pretreated before mIgE-DNP challenge measured after 12 hrs; format: functional, cell-based; summary of the method: as §2
[8] = system: RBL-2H3; experiment: Antiallergic activity in mIgE-DNP and DNP-BSA-stimulated rat RBL2H3 cells assessed as inhibition of beta-hexosaminidase release at 200 uM pretreated before mIgE-DNP challenge measured after 12 hrs; format: functional, cell-based; summary of the method: as §2
[9] = system: RBL-2H3; experiment: Antiallergic activity in mIgE-DNP and DNP-BSA-stimulated rat RBL2H3 cells assessed as inhibition of beta-hexosaminidase release at 1 uM pretreated before mIgE-DNP challenge measured after 24 hrs relative to control; format: functional; summary of the method: as §2
[10] = system: RBL-2H3; experiment: Antiallergic activity in mIgE-DNP and DNP-BSA-stimulated rat RBL2H3 cells assessed as inhibition of beta-hexosaminidase release at 1 uM pretreated before mIgE-DNP challenge measured after 48 hrs relative to control; format: functional; summary of the method: as §2
[11] = system: RBL-2H3; experiment: Antiallergic activity in mIgE-DNP and DNP-BSA-stimulated rat RBL2H3 cells assessed as inhibition of beta-hexosaminidase release at 100 uM pretreated before mIgE-DNP challenge measured after 24 hrs relative to control; format: functional; summary of the method: as §2
[12] = system: RBL-2H3; experiment: Antiallergic activity in mIgE-DNP and DNP-BSA-stimulated rat RBL2H3 cells assessed as inhibition of beta-hexosaminidase release at 100 uM pretreated before mIgE-DNP challenge measured after 48 hrs relative to control; format: functional; summary of the method: as §2
[13] = system: RBL-2H3; experiment: Antiallergic activity in mIgE-DNP and DNP-BSA-stimulated rat RBL2H3 cells assessed as inhibition of beta-hexosaminidase release at 200 uM pretreated before mIgE-DNP challenge measured after 24 hrs relative to control; format: functional; summary of the method: as §2
[14] = system: RBL-2H3; experiment: Antiallergic activity in mIgE-DNP and DNP-BSA-stimulated rat RBL2H3 cells assessed as inhibition of beta-hexosaminidase release at 200 uM pretreated before mIgE-DNP challenge measured after 48 hrs relative to control; format: functional; summary of the method: as §2

## COc1cc(CCC(=O)CC(O)CCc2ccc(O)c(OC)c2)ccc1O (stereo not drawn) [HEXAHYDROCURCUMIN]
[1]
  IC50: 152 µM
[2]
  Activity: Toxic
[3]
  inhibition: tde
[4]
  inhibition: Dose-dependent effect

## CCCCCCCCC[C@H](O)CC(=O)CCc1ccc(O)c(OC)c1
[1]
  IC50: 112 µM
[5]
  Activity: Toxic
[6]
  inhibition at 1 µM: 60%
[7]
  inhibition: Active
[8]
  inhibition: Active
[9]
  inhibition at 1 µM: 60%
[10]
  inhibition at 1 µM: 60%
[11]
  inhibition: Active
[12]
  inhibition: Active
[13]
  inhibition: Active
[14]
  inhibition: Active

## CCCCC[C@H](O)CC(=O)CCc1ccc(O)c(OC)c1 [GINGEROL]
[1]
  IC50: 185 µM
[2]
  Activity: Toxic
[6]
  inhibition at 1 µM: 60%
[7]
  inhibition: Active
[8]
  inhibition: Active
[9]
  inhibition at 1 µM: 60%
[10]
  inhibition at 1 µM: 60%
[11]
  inhibition: Active
[12]
  inhibition: Active
[13]
  inhibition: Active
[14]
  inhibition: Active

## CCCCC/C=C/C(=O)CCc1ccc(O)c(OC)c1 [SHOGAOL]
[1]
  IC50: 90.4 µM
[5]
  Activity: Toxic

## CCCCCC(=O)/C=C(O)/C=C/c1ccc(O)c(OC)c1
[1]
  IC50: 38.5 µM
[6]
  inhibition at 1 µM: 60%
[7]
  inhibition: Active
[8]
  inhibition: Active
[9]
  inhibition at 1 µM: 60%
[10]
  inhibition at 1 µM: 60%
[11]
  inhibition: Active
[12]
  inhibition: Active
[13]
  inhibition: Active
[14]
  inhibition: Active
